Series [1] deals with P388. Put plainly: Antitumor activity against mouse P388 cells allografted in mouse at 25 mg/kg, ip. It is filed as functional. The following applies: route intraperitoneal. An outline of the steps:
(§1)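 P-388 lymphocytic leukemia in mice, run by NCI Division of Cancer Treatment standard protocol. Drug given intraperitoneally once daily on days 1-9, dose in mg/kg, with H2O, H2O + Tween 80 or saline as vehicle. Read-out is T/C = treated/control mean or median survival time × 100, and ≥125% counts as significant. Active results were repeated in at least one more experiment.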

For series [2], the system named is P388. In words: Antitumor activity against mouse P388 cells allografted in mouse at 6.25 mg/kg, ip. It is filed as functional. The settings on record: route intraperitoneal. An outline of the steps:
as §1

Series [3] deals with P388. Put plainly: Antitumor activity against mouse P388 cells allografted in mouse at 3.13 mg/kg, ip. In kind it is functional. The following applies: route intraperitoneal. In outline:
as §1

A further series relates to Mus musculus. Put plainly: Toxicity in mouse P388 cells allografted mouse at 25 mg/kg, ip. In kind it is organism-based. The arrangement: dose 25 mg/kg, route intraperitoneal. The following applies: in vivo.
For series [4], the system named is P388. Put plainly: Antitumor activity against mouse P388 cells allografted in mouse at 18.8 mg/kg, ip. The following applies: route intraperitoneal. It is filed as functional. An outline of the steps:
as §1

Series [5] deals with P388. Put plainly: Antitumor activity against mouse P388 cells allografted in mouse at 50 mg/kg, ip. In kind it is functional. The following applies: route intraperitoneal. In outline:
as §1

Series [6] concerns P388. In words: Antitumor activity against mouse P388 cells allografted in mouse at 9 mg/kg, ip. The following applies: route intraperitoneal. It is filed as functional. In outline:
as §1

In series [7] the test system is P388. In words: Antitumor activity against mouse P388 cells allografted in mouse at 12.5 mg/kg, ip. It is filed as functional. The following applies: route intraperitoneal. In outline: as §1
Series [8] relates to P388. In words: Antitumor activity against mouse P388 cells allografted in mouse at 6 mg/kg, ip. The following applies: route intraperitoneal. In kind it is functional. An outline of the steps: as §1
Series [9] has as its system P388. Put plainly: Antitumor activity against mouse P388 cells allografted in mouse at 100 mg/kg, ip. In kind it is functional. The following applies: route intraperitoneal. In outline: as §1

For orientation: T/C means the ratio of treated to control. In the series on P388 [1], `O=C1c2ccccc2C(=O)N1CCP(=O)(c1ccccc1)c1ccccc1` showed a T/C of 106%.

In the series on P388 [1], `O=C1c2ccccc2C(=O)N1CC[P+](Cc1ccccc1)(Cc1ccccc1)Cc1ccccc1.[Br-]` registered a T/C of 112%.

In the series with P388 [1], `O=C1C=CC(=O)N1CC[P+](c1ccccc1)(c1ccccc1)c1ccccc1.[Br-]` returned a T/C of 120%.

As for `[Br-].c1ccc([P+](CCN2Cc3ccccc3C2)(c2ccccc2)c2ccccc2)cc1`, the T/C in the series with P388 [2] was 114%; with P388 [3] (dose 6.25 mg/kg, in the assay text read “at 6.25 mg/kg” for “at 3.13 mg/kg”), 114%.

With `O.O=c1c2cc3c(=O)n(CC[P+](c4ccccc4)(c4ccccc4)c4ccccc4)c(=O)c3cc2c(=O)n1CC[P+](c1ccccc1)(c1ccccc1)c1ccccc1.[Br-].[Br-]`, the T/C with P388 [1] worked out at 18%. For the same compound, the Activity result with Mus musculus was “Toxic”.

In the series with P388 [1], `O.O=C1c2ccc([N+](=O)[O-])cc2C(=O)N1CC[P+](c1ccccc1)(c1ccccc1)c1ccccc1.[Br-]` showed a T/C of 107%.

In the case of `Cc1ccc2c(c1)C(=O)N(CC[P+](c1ccccc1)(c1ccccc1)c1ccccc1)C2=O.[Br-]`, in the series on P388 [2], the T/C stood at 139%.

Compound `Br.O.[Br-].c1ccc([P+](CCN2Cc3ccccc3C2)(c2ccccc2)c2ccccc2)cc1` came in with a T/C in the series on P388 [2] of 118%.

With `O.O=C1c2ccccc2C(=O)N1C[P+](c1ccccc1)(c1ccccc1)c1ccccc1.[Br-]`, the T/C in the series with P388 [4] is 136%.

In the series with P388 [1], `O.O=C1C2CC=CCC2C(=O)N1CC[P+](c1ccccc1)(c1ccccc1)c1ccccc1.[Br-]` (stereo unspecified) showed a T/C of 115%.

Regarding `O.O=C1c2cccc([N+](=O)[O-])c2C(=O)N1CC[P+](c1ccccc1)(c1ccccc1)c1ccccc1.[Br-]`, the T/C in the series with P388 [5] was determined as 109%.

Consider `O=C1c2ccccc2C(=O)N1CCCC[P+](c1ccccc1)(c1ccccc1)c1ccccc1.[Br-]`, for which the T/C in the series with P388 [6] is on record as 121%.

In the series on P388 [2], `Cc1ccc([P+](CCN2C(=O)c3ccccc3C2=O)(c2ccc(C)cc2)c2ccc(C)cc2)cc1.O.[Br-]` had a T/C of 134%.

As to `BrCC[P+](c1ccccc1)(c1ccccc1)c1ccccc1.[Br-]`, the T/C in the series on P388 [3] (dose 3.13 mg/kg) is reported as 127%.

`COCC[P+](c1ccccc1)(c1ccccc1)c1ccccc1.[Br-]`: the T/C in the series with P388 [7] was 123%.

`O=C1c2ccccc2C(=O)N1CC[P+](c1ccccc1)(c1ccccc1)c1ccccc1.[Br-]`: the T/C in the series with P388 [7] was found to be 160%.

Consider `O.O=C1c2ccccc2C(=O)N1CCC[P+](c1ccccc1)(c1ccccc1)c1ccccc1.[Br-]`, for which the T/C in the series on P388 [7] was determined as 151%.

For the compound `COc1ccc([P+](CCN2C(=O)c3ccccc3C2=O)(c2ccc(OC)cc2)c2ccc(OC)cc2)cc1.O.[Br-]`, the T/C in the series on P388 [8] turned out to be 134%.

For `CCCC[P+](CCCC)(CCCC)CCN1C(=O)c2ccccc2C1=O.O.[Br-]`, the T/C in the series on P388 [9] is 116%.

As to `O.O=C1c2ccccc2C(=O)N1CC[P+](c1ccc(Cl)cc1)(c1ccc(Cl)cc1)c1ccc(Cl)cc1.[Br-]`, in the series with P388 [2], the T/C is reported as 110%.

On to `O=C1c2ccccc2C(=O)N1CC[P+](C1CCCCC1)(C1CCCCC1)C1CCCCC1.[Br-]`, for which the T/C in the series on P388 [1] is 118%.

With `Cc1cccc2c1C(=O)N(CC[P+](c1ccccc1)(c1ccccc1)c1ccccc1)C2=O.[Br-]`, the T/C in the series on P388 [3] (dose 3.13 mg/kg) amounted to 140%.

Turning to `N#CCC[P+](CCC#N)(CCC#N)CCN1C(=O)c2ccccc2C1=O.O.[Br-]`, in the series on P388 [1], the T/C is 117%.

In turn, `O.O=C1c2ccccc2C(=O)N1CC[P+](c1ccccc1)(c1ccccc1)c1ccccc1.[Cl-]` had a T/C in the series on P388 [2] of 133%.
